Assay results: ChEMBL document CHEMBL4028902, “Azetidine and Piperidine Carbamates as Efficient, Covalent Inhibitors of Monoacylglycerol Lipase” (J Med Chem, 2017)
Calls of active or inactive are those of the source. The rule behind the calls is not given here.

What was measured:
Monoglyceride lipase = target: T1, Monoglyceride lipase (Homo sapiens, UniProt Q99685); test: Inhibition of human recombinant MAGL using 7-HCA as substrate preincubated for 30 mins followed by substrate addition measured after 60 mins by fluorescence assay
T1 sequence (Q99685 whole entry): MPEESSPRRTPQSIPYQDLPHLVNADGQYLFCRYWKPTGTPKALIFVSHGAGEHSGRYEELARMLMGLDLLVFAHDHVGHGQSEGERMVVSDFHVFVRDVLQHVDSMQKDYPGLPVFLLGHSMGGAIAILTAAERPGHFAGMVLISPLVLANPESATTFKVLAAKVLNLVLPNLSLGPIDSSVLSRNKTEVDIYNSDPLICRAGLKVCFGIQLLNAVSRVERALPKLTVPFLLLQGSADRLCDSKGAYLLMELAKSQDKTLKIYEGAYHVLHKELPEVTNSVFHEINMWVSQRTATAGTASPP
Summary of the method: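 Reaction started with 7-HCA (5 μM final), run 60 min, fluorescence Ex/Em 340/465. Percent inhibition versus no-compound and full-inhibition controls; IC50 from four-parameter fit.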

[1] = Lipophilicity, log D of the compound; assay type: physicochemical; conditions: octanol/water
[2] = target: T2, Monoacylglycerol lipase ABHD6 (Homo sapiens) (UniProt Q9BV23); test: Inhibition of human ABHD6 at 1 to 10 uM relative to control
T2 sequence (whole entry): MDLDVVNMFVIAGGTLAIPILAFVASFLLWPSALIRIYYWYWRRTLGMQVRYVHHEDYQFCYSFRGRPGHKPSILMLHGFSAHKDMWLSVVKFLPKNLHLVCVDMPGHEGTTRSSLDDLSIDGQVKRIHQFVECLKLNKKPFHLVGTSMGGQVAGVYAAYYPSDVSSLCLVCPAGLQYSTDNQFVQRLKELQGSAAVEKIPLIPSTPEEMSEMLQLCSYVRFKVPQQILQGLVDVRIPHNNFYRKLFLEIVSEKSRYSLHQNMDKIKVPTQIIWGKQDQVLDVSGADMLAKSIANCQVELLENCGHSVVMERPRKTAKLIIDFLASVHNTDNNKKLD

Cocaine esterase = target: T3, Cocaine esterase (Homo sapiens, UniProt O00748); test: Inhibition of human CES2 at 1 to 10 uM relative to control
T3 sequence (O00748 whole entry): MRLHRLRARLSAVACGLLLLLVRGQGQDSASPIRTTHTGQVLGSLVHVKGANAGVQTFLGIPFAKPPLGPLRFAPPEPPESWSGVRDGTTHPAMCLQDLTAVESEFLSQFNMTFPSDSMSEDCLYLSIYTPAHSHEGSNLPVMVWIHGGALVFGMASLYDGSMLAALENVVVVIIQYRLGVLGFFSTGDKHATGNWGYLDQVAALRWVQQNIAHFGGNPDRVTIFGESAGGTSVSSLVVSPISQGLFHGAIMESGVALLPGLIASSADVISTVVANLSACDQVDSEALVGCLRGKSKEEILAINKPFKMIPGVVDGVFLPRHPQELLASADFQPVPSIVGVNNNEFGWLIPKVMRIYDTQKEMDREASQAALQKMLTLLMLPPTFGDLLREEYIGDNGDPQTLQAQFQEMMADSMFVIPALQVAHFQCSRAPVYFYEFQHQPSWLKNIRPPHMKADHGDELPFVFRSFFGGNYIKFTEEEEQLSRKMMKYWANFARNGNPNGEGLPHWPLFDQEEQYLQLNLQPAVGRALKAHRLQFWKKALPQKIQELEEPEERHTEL

[3] = target: T4, Monoglyceride lipase (Homo sapiens) (UniProt Q99685); test: Inhibition of human recombinant MAGL at 1 to 10 uM using 7-HCA as substrate preincubated for 30 mins followed by substrate addition measured after 60 mins by fluorescence assay relative to control
T4 sequence (whole entry): T1 sequence (Q99685 whole entry)

[4] = target: T5, Fatty-acid amide hydrolase 1 (Homo sapiens) (UniProt O00519); test: Inhibition of human recombinant FAAH at 10 uM using arachidonoyl-AMC as substrate preincubated for 30 mins followed by substrate addition measured after 60 mins by fluorescence assay relative to control
T5 sequence (whole entry): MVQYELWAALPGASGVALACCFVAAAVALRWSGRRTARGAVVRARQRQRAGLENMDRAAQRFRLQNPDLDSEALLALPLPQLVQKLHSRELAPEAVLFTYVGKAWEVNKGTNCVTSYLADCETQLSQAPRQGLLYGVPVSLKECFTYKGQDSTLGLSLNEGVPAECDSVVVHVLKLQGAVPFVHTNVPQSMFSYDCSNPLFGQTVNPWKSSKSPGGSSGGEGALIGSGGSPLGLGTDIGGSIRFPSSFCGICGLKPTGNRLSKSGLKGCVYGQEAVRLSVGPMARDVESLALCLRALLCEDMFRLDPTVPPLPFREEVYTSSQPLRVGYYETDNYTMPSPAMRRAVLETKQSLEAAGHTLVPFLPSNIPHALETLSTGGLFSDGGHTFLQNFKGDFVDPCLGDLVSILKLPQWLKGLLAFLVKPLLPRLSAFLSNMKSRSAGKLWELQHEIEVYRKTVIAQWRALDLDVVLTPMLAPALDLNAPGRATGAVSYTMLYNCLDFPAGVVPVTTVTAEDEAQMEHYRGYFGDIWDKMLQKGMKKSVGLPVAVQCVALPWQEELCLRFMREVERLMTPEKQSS

[5] = Tmax in C57Bl6 mouse at 10 mg/kg, sc; assay type: ADME, organism-based; conditions: in vivo
Summary of the method: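 Subcutaneous dosing of C57Bl6 mice in DMSO/Cremophor/saline (5:5:90). Plasma (NaF/K2EDTA tubes) and cerebellum collected at 0.5–24 h, 3 mice per time point. Cerebellum diluted 1:4 (w/v) with water and homogenized; samples deproteinated with methanol/acetonitrile plus internal standard, then HPLC-MS/MS. LLOQ 1.0 ng/mL plasma, 0.5 ng/mL brain homogenate. PK parameters by noncompartmental analysis.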

Mus musculus [6] = test: In vivo inhibition of MAGL in C57Bl6 mouse assessed as increase in 2-AG levels in brain at 1 mg/kg, sc measured at 0.5 hrs by LC-MS/MS method relative to control; assay type: functional
Summary of the method: (§1)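 C57Bl6 mice, 7 weeks old, 4 per cage, food and water ad libitum, dosed subcutaneously in DMSO/Cremophor/saline (5:5:90, v/v/v). Brains taken after isoflurane, cardiac puncture and cervical dislocation at 0.5, 1, 2, 4, 8, 12 and 24 h (3 mice per time point); vehicle group at 1 h. Frozen in liquid nitrogen, homogenized in 3 volumes PMSF/NH4OAc buffer pH 2.0, d5-2-AG internal standard, ACN extraction, LC-MS/MS (positive ESI, SRM).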

Mus musculus [7] = test: In vivo inhibition of MAGL in C57Bl6 mouse assessed as increase in 2-AG levels in brain at 10 mg/kg, sc measured after 24 hrs by LC-MS/MS method; assay type: functional, organism-based; summary of the method: as §1

Q: Which IC50 (Monoglyceride lipase) does the source give for O=C(OC(C(F)(F)F)C(F)(F)F)N1CC(c2ccn(-c3ccccc3)n2)C1 here?
A: 0.18 nM

Q: And the logD [1]?
A: 4.3

Q: What about the inhibition [2] of the same molecule?
A: > 70%

Q: And the “inhibition (INH)” value (Cocaine esterase)?
A: > 70%

Q: And the inhibition [3]?
A: > 70%

Q: What about the inhibition [4] of the same molecule?
A: > 70%

Q: And the Tmax [5]?
A: 30 min

Q: What about the “fold change (FC)” value (Mus musculus [6]) of the same molecule?
A: 3

Q: With O=C(OC(C(F)(F)F)C(F)(F)F)N1CCC(c2ccn(-c3ccccc3)n2)CC1 as the molecule, how does the IC50 (Monoglyceride lipase) read?
A: 2 nM

Q: What about the inhibition [2] of the same molecule?
A: > 70%

Q: And the “inhibition (INH)” value (Cocaine esterase)?
A: > 70%

Q: What about the inhibition [3] of the same molecule?
A: > 70%

Q: What about the inhibition [4] of the same molecule?
A: > 70%

Q: What about the inhibition (Mus musculus [7]) of the same molecule?
A: Active
